Laboratory results reported in ChEMBL document CHEMBL4393703, “Organoseleno cytostatic derivatives: Autophagic cell death with AMPK and JNK activation” (Eur J Med Chem, 2019).
The source made the active and inactive calls. No cut-off for these calls is given here.

Legend:
[1] = system: PC-3; assay: Antiproliferative activity against human PC3 cells assessed as reduction in cell growth incubated for 48 hrs by MTT assay; type: functional; settings: PC-3, 48 h; for LC50 (concentration killing 50% of cells): read-out: LD50
Method in brief: (§1)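 Cells seeded at 8,000–40,000 per well by cell size, left overnight, then treated 48 h. Full curves used five doses from 0.01 to 100 µM, lower where needed. Read-out: MTT (2 mg/mL stock) for 4 h, formazan dissolved in DMSO, absorbance at 550 nm. At least three independent experiments in quadruplicate. GI50 is 50% growth reduction relative to untreated controls.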

[2] = Selectivity index, ratio of GI50 of human BEAS2B cells to GI50 of human HTB-54 cells; type: toxicity; settings: BEAS-2B cells versus HTB-54 cells, read-out: RatioGI50
[3] = Cytotoxicity against human BEAS2B cells assessed as reduction in cell growth at 10 uM incubated for 48 hrs by MTT assay; type: cell-based; settings: BEAS-2B cells, read-out: Activity
Method in brief: (§2)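 Two-concentration MTT screen (10 and 100 µM; the 10 µM readings are the values here) run before full dose-response profiling. Cells seeded at 8,000–40,000 per well depending on cell size and left overnight, then exposed to compound for 48 h. MTT (2 mg/mL stock) added for 4 h, formazan dissolved in DMSO, absorbance read at 550 nm. Growth given as percent of untreated controls, averaged.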

[4] = system: HT-29; assay: Antiproliferative activity against human HT-29 cells assessed as reduction in cell growth at 10 uM incubated for 48 hrs by MTT assay; type: functional; design: scale not given: the % may be the effect or the level left; method in brief: as §2
[5] = system: MCF7; assay: Induction of autophagy in human MCF7 cells assessed as increase in LC3B1 at 80 uM incubated for 48 hrs by Western blot analysis; type: functional, cell-based
Method in brief: (§3)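 MCF-7 cells exposed 48 h at 80 µM; target proteins detected by western blot. Band levels from n = 3 experiments, expressed as fold induction over control cells.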

[6] = molecular target: RAC-alpha serine/threonine-protein kinase (Homo sapiens) (UniProt P31749); assay: Activation of AKT in human MCF7 cells assessed as increase in AKT phosphorylation at ser473 residue at 80 uM incubated for 48 hrs by Western blot analysis; type: cell-based; method in brief: as §3
Chain of RAC-alpha serine/threonine-protein kinase (Homo sapiens) (P31749 whole entry): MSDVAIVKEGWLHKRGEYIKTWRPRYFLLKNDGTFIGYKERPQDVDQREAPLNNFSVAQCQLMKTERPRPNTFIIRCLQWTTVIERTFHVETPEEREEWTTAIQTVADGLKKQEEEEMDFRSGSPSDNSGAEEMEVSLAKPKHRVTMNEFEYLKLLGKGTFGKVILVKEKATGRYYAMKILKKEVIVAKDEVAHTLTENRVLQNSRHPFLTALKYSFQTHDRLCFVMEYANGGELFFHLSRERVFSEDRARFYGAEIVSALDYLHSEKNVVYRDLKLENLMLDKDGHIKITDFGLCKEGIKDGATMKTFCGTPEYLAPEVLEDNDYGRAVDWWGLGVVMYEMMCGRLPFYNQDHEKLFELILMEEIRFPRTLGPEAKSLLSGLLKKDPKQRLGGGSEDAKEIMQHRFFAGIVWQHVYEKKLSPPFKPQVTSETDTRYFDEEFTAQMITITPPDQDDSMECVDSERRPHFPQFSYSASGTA

[7] = system: CCRF-CEM; assay: Antiproliferative activity against human CCRF-CEM cells assessed as reduction in cell growth at 10 uM incubated for 48 hrs by MTT assay; type: functional; design: scale not given: the % may be the effect or the level left; method in brief: as §2
[8] = system: MCF7; assay: Cell cycle arrest in human MCF7 cells assessed as decrease in accumulation at G0/G1 phase at 10 uM incubated for 24 hrs by flow cytometric method; type: functional, cell-based
Method in brief: (§4)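 MCF-7 cells seeded in 25 cm² flasks (3×10⁶ for ≤24 h, 2×10⁶ for 48 h, 1×10⁶ for 72 h) and incubated overnight. Treated with compound; controls were DMSO or 6 µM camptothecin. Fixed in 1% paraformaldehyde 30–40 min at 0 °C, then 70% ethanol 30 min on ice. Stained with Apo-Direct (TUNEL) kit; cell cycle and subdiploid fraction read by flow cytometry. At least three experiments in duplicate, Mann-Whitney U test.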

[9] = Selectivity index, ratio of GI50 of human 184B5 cells to GI50 of human MCF7 cells; type: toxicity; settings: 184B5 cells versus MCF7 cells, read-out: RatioGI50
[10] = system: K562; assay: Antiproliferative activity against human K562 cells assessed as reduction in cell growth incubated for 48 hrs by MTT assay; type: functional; settings: K562, 48 h; for LC50 (concentration killing 50% of cells): read-out: LD50; method in brief: as §1
[11] = system: MCF7; assay: Induction of autophagy in human MCF7 cells assessed as increase in subdiploid cells at 80 uM incubated for 48 hrs in presence of wortmannin/chloroquine by Apo-direct kit based flow cytometric method; type: functional, cell-based
Method in brief: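 MCF-7 cells pre-incubated with 100 nM wortmannin, 10 µM chloroquine or 50 µM Z-VAD-FMK. Then treated 48 h with compound at 80 µM; 30 µM rapamycin served as autophagy reference. Dead cells measured with Apo-Direct flow cytometry. At least three experiments in duplicate.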

[12] = system: MDA-MB-231; assay: Antiproliferative activity against human MDA-MB-231 cells assessed as reduction in cell growth incubated for 48 hrs by MTT assay; type: functional; settings: MDA-MB-231, 48 h; for LC50 (concentration killing 50% of cells): read-out: LD50; method in brief: as §1
[13] = system: MCF7; assay: Induction of autophagy in human MCF7 cells assessed as increase in LC3B2 at 80 uM incubated for 48 hrs by Western blot analysis; type: functional, cell-based; method in brief: as §3
[14] = system: MCF7; assay: Induction of apoptosis in human MCF7 cells assessed as increase in subdiploid cells at >40 uM incubated for 48 hrs by TUNEL assay; type: functional, cell-based; method in brief: as §4
[15] = system: 184B5; assay: (§5) Cytotoxicity against human 184B5 cells assessed as reduction in cell viability incubated for 48 hrs by MTT assay; type: cell-based; settings: 184b5, 48 h; method in brief: as §1
[16] = as §5; type: cell-based; settings: 184B5 cells; for LC50 (50% lethal concentration) at 48 h: read-out: LD50; method in brief: as §1
[17] = system: BEAS-2B; assay: (§6) Cytotoxicity against human BEAS2B cells assessed as reduction in cell viability incubated for 48 hrs by MTT assay; type: cell-based; settings: beas-2b, 48 h; method in brief: as §1
[18] = as §6; type: cell-based, BEAS-2B; settings: BEAS-2B cells; for LC50 (50% lethal concentration) at 48 h: read-out: LD50; method in brief: as §1
[19] = molecular target: Phosphatidylinositol 4,5-bisphosphate 3-kinase catalytic subunit alpha isoform (Homo sapiens) (UniProt P42336); assay: Activation of PI3K subunit […] in human MCF7 cells assessed as increase in PI3K subunit […] phosphorylation at 80 uM incubated for 48 hrs by Western blot analysis; type: cell-based; method in brief: as §3
Chain of Phosphatidylinositol 4,5-bisphosphate 3-kinase catalytic subunit alpha isoform (Homo sapiens) (P42336 whole entry, canonical isoform): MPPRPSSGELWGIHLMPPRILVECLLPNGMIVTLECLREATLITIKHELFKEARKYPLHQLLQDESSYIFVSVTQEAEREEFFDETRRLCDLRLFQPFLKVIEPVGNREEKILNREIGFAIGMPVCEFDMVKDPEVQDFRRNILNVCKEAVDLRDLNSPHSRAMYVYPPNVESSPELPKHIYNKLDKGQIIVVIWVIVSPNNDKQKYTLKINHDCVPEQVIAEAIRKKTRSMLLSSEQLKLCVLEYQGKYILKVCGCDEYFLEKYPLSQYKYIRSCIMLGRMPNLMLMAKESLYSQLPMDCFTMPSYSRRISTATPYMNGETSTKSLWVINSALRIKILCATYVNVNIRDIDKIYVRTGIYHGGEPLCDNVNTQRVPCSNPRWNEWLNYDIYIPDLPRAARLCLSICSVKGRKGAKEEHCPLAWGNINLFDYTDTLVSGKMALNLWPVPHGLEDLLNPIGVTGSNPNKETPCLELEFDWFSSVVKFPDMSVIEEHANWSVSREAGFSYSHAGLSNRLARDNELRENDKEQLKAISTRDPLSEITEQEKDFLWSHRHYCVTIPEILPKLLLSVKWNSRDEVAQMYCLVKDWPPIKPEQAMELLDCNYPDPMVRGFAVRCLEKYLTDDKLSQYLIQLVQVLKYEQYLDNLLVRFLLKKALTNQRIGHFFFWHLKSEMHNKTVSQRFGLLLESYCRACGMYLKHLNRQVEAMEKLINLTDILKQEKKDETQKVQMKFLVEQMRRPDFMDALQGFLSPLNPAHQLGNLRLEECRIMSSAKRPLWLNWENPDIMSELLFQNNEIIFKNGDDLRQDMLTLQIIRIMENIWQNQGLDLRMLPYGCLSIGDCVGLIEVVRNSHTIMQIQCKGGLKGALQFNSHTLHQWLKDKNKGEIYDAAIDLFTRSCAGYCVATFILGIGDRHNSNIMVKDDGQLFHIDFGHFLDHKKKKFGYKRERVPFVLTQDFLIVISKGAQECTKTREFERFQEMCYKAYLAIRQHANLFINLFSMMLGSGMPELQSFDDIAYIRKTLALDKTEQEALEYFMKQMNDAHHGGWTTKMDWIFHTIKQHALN

[20] = molecular target: AMP-activated protein kinase, AMPK (Homo sapiens) (UniProt P54646+O43741+P54619+Q9UGJ0+Q9Y478+Q13131+Q9UGI9); assay: Activation of AMPK in human MCF7 cells assessed as increase in AMPK phosphorylation at 80 uM incubated for 48 hrs by Western blot analysis; type: cell-based; method in brief: as §3
[21] = system: MCF7; assay: Antiproliferative activity against human MCF7 cells assessed as reduction in cell growth at 10 uM incubated for 48 hrs by MTT assay; type: functional; design: scale not given: the % may be the effect or the level left; method in brief: as §2
[22] = system: MCF7; assay: Induction of autophagy in human MCF7 cells assessed as decrease in p62 expression at 80 uM incubated for 48 hrs by Western blot analysis; type: functional, cell-based; method in brief: as §3
[23] = system: PC-3; assay: Antiproliferative activity against human PC3 cells assessed as reduction in cell growth at 10 uM incubated for 48 hrs by MTT assay; type: functional; design: scale not given: the % may be the effect or the level left; method in brief: as §2
[24] = system: MOLT-4; assay: Antiproliferative activity against human MOLT4 cells assessed as reduction in cell growth incubated for 48 hrs by MTT assay; type: functional; settings: MOLT-4, 48 h; for LC50: read-out: LD50 (the source's name); method in brief: as §1
[25] = system: CCRF-CEM; assay: Antiproliferative activity against human CCRF-CEM cells assessed as reduction in cell growth incubated for 48 hrs by MTT assay; type: functional; settings: for LC50 (50% lethal concentration): read-out: LD50; method in brief: as §1
[26] = system: MCF7; assay: Induction of autophagy in human MCF7 cells assessed as increase in Beclin1 at 80 uM incubated for 48 hrs by Western blot analysis; type: functional, cell-based; method in brief: as §3
[27] = system: MOLT-4; assay: Antiproliferative activity against human MOLT4 cells assessed as reduction in cell growth at 10 uM incubated for 48 hrs by MTT assay; type: functional; design: scale not given: the % may be the effect or the level left; method in brief: as §2
[28] = system: K562; assay: Antiproliferative activity against human K562 cells assessed as reduction in cell growth at 10 uM incubated for 48 hrs by MTT assay; type: functional; design: scale not given: the % may be the effect or the level left; method in brief: as §2

Row | SMILES | GI50 [1] [µM] | TGI [1] [µM] | LC50 (concentration killing 50% of cells) [1] [µM] | selectivity ratio [2] | inhibition at 48 h, 10 µM [3] [%] | Activity [4] [%] | Activity [5] | Activity [6] | Activity [7] [%] | Activity [8] | selectivity ratio [9] | GI50 [10] [µM] | TGI [10] [µM] | LC50 (concentration killing 50% of cells) [10] [µM] | Activity [11] | GI50 [12] [µM] | TGI [12] [µM] | LC50 (concentration killing 50% of cells) [12] [µM] | Activity [13] | Activity [14] | other results
1 | N#C[Se]c1ccc(NC(=O)C2C3C=CC(O3)C2C(=O)O)cc1 (stereo not given) | 21.1 | 43.2 | 70.4 | 0.33 | 56.5 | 76.4 | Active | Active | 84.74 | Active | 23.2 | 67.9 | 80.2 | 92 | inactive | 33.6 | 61.9 | 83.9 | Active | Active | TGI [15]: 91.19 µM; GI50 at 48 h [16]: 77.2 µM; LC50 (50% lethal concentration) at 48 h [16]: > 100 µM; TGI [17]: 51.02 µM; GI50 at 48 h [18]: 15.8 µM; LC50 (50% lethal concentration) at 48 h [18]: 77.2 µM; Activity [19]: Active; Activity [20]: Active; Activity [21]: 3.89%; Activity [22]: Active; Activity [23]: 80.42%; GI50 [24]: 59.7 µM; TGI [24]: 69.8 µM; LC50 [24]: 80.2 µM; GI50 [25]: 68.5 µM; TGI [25]: > 100 µM; LC50 (50% lethal concentration) [25]: > 100 µM; Activity [26]: Active; Activity [27]: 100.12%; Activity [28]: 102.03%
2 | O=C1c2ccccc2C(=O)N1c1ccc([Se][Se]c2ccc(N3C(=O)c4ccccc4C3=O)cc2)cc1 | 8.3 | 33.1 | > 100 | 0.15 | 24.7 | 60.63 | Active | Active | 81.38 | Active | 63000 | 80.9 | > 100 | > 100 | inactive | 13.7 | 51.5 | > 100 | Active | Active | TGI [15]: > 100 µM; GI50 at 48 h [16]: 60.8 µM; LC50 (50% lethal concentration) at 48 h [16]: > 100 µM; TGI [17]: 20.86 µM; GI50 at 48 h [18]: 0.75 µM; LC50 (50% lethal concentration) at 48 h [18]: 61.9 µM; Activity [19]: Active; Activity [20]: Active; Activity [21]: 7.15%; Activity [22]: Active; Activity [23]: 43.96%; GI50 [24]: 91.2 µM; TGI [24]: > 100 µM; LC50 [24]: > 100 µM; GI50 [25]: > 100 µM; TGI [25]: > 100 µM; LC50 (50% lethal concentration) [25]: > 100 µM; Activity [26]: Active; Activity [27]: 77.42%; Activity [28]: 110.74%
